According to ChEMBL document CHEMBL3992557, “Synthesis and biological evaluation of novel N3-substituted dihydropyrimidine derivatives as T-type calcium channel blockers and their efficacy as analgesics in mouse models of inflammatory pain” (Bioorg Med Chem, 2017):
Active and inactive are the calls of the source.

Tests used:
[1] = molecular target: Voltage-dependent L-type calcium channel subunit alpha-1C (Rattus norvegicus, UniProt P22002); assay: (§1) Inhibition of GFP-fused rat Cav1.2 expressed in human tsA-201 cells co-expressing Cavbeta1b/Cavalpha2delta1 assessed as tonic block at 10 uM at holding potential of -90 mV by whole cell patch clamp method relative to control; assay type: cell-based; conditions: 10 µM
Chain of Voltage-dependent L-type calcium channel subunit alpha-1C (P22002 whole entry, the tested form may be a part): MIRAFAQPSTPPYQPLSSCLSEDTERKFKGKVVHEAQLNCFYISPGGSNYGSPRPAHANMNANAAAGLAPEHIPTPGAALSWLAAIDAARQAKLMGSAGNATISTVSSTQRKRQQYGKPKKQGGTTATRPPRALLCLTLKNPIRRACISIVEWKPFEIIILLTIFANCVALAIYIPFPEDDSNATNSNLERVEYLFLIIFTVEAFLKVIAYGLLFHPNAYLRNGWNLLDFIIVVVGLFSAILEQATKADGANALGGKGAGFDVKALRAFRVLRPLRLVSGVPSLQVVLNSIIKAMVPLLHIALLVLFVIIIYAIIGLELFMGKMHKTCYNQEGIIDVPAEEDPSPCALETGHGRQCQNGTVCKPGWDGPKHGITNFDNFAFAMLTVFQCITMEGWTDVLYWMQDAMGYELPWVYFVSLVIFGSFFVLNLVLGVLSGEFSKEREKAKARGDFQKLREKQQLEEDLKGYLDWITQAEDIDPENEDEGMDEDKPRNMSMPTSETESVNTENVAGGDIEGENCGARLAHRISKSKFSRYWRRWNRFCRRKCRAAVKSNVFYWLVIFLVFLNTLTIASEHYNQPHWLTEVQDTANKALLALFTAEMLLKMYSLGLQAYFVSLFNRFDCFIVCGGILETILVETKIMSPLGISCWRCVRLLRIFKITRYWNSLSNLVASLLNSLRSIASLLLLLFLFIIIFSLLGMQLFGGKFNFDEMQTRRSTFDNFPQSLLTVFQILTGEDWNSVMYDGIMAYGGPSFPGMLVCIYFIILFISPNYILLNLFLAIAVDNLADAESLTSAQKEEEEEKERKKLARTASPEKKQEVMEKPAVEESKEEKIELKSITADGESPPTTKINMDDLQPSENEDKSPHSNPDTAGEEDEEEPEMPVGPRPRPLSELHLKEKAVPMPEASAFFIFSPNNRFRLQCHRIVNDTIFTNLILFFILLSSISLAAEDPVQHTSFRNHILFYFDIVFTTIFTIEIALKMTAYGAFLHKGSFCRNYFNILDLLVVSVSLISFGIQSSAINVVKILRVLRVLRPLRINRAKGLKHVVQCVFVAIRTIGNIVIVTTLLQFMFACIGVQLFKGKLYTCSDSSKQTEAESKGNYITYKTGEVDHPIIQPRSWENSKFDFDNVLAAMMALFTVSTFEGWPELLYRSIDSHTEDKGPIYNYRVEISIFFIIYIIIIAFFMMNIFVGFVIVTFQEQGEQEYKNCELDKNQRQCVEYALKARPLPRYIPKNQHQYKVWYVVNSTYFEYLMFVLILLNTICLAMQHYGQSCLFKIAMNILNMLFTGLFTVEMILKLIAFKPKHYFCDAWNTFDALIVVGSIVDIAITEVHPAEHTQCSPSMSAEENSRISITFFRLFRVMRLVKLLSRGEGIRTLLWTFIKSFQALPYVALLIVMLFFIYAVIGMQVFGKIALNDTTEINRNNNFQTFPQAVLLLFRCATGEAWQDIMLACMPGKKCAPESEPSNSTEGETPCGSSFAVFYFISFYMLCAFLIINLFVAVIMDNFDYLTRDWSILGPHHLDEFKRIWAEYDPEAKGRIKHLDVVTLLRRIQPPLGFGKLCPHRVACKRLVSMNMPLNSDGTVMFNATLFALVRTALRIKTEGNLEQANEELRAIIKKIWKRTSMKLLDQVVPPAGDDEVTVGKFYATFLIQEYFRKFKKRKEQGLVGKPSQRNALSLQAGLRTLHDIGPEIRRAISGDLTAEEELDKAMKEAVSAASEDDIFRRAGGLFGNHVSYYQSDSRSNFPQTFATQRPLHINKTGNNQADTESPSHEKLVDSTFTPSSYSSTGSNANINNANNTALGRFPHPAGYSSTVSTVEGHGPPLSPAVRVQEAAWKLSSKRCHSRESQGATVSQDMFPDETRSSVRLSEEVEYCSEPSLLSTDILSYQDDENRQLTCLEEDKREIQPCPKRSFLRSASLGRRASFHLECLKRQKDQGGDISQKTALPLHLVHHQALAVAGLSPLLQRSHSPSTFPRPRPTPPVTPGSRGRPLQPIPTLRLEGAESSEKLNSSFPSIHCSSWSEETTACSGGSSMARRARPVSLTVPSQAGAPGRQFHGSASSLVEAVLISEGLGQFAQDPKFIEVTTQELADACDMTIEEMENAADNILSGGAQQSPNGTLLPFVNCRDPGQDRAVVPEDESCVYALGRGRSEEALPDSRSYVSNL
Method in brief: (§2)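 tsA-201 cells were co-transfected with rat Cav1.2 plus Cavβ1b and Cavα2δ1 (5 µg each) and a GFP marker, then kept 2 days (30°C after 16-18 h). Whole-cell patch clamp used 20 mM BaCl2 bath, P/4 leak correction, 10 kHz sampling. Tonic resting-state block at 10 µM was given as % current inhibition. Final DMSO ≤0.1%.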

[2] = molecular target: T1, Voltage-dependent T-type calcium channel subunit alpha-1H (Homo sapiens, UniProt O95180); assay: Inhibition of GFP-fused Cav3.2-alpha1 (unknown origin) expressed in human tsA-201 cells at 10 uM at holding potential of -110 mV by whole cell patch clamp method relative to control; assay type: cell-based
T1 sequence (O95180 whole entry, the tested form may be a part): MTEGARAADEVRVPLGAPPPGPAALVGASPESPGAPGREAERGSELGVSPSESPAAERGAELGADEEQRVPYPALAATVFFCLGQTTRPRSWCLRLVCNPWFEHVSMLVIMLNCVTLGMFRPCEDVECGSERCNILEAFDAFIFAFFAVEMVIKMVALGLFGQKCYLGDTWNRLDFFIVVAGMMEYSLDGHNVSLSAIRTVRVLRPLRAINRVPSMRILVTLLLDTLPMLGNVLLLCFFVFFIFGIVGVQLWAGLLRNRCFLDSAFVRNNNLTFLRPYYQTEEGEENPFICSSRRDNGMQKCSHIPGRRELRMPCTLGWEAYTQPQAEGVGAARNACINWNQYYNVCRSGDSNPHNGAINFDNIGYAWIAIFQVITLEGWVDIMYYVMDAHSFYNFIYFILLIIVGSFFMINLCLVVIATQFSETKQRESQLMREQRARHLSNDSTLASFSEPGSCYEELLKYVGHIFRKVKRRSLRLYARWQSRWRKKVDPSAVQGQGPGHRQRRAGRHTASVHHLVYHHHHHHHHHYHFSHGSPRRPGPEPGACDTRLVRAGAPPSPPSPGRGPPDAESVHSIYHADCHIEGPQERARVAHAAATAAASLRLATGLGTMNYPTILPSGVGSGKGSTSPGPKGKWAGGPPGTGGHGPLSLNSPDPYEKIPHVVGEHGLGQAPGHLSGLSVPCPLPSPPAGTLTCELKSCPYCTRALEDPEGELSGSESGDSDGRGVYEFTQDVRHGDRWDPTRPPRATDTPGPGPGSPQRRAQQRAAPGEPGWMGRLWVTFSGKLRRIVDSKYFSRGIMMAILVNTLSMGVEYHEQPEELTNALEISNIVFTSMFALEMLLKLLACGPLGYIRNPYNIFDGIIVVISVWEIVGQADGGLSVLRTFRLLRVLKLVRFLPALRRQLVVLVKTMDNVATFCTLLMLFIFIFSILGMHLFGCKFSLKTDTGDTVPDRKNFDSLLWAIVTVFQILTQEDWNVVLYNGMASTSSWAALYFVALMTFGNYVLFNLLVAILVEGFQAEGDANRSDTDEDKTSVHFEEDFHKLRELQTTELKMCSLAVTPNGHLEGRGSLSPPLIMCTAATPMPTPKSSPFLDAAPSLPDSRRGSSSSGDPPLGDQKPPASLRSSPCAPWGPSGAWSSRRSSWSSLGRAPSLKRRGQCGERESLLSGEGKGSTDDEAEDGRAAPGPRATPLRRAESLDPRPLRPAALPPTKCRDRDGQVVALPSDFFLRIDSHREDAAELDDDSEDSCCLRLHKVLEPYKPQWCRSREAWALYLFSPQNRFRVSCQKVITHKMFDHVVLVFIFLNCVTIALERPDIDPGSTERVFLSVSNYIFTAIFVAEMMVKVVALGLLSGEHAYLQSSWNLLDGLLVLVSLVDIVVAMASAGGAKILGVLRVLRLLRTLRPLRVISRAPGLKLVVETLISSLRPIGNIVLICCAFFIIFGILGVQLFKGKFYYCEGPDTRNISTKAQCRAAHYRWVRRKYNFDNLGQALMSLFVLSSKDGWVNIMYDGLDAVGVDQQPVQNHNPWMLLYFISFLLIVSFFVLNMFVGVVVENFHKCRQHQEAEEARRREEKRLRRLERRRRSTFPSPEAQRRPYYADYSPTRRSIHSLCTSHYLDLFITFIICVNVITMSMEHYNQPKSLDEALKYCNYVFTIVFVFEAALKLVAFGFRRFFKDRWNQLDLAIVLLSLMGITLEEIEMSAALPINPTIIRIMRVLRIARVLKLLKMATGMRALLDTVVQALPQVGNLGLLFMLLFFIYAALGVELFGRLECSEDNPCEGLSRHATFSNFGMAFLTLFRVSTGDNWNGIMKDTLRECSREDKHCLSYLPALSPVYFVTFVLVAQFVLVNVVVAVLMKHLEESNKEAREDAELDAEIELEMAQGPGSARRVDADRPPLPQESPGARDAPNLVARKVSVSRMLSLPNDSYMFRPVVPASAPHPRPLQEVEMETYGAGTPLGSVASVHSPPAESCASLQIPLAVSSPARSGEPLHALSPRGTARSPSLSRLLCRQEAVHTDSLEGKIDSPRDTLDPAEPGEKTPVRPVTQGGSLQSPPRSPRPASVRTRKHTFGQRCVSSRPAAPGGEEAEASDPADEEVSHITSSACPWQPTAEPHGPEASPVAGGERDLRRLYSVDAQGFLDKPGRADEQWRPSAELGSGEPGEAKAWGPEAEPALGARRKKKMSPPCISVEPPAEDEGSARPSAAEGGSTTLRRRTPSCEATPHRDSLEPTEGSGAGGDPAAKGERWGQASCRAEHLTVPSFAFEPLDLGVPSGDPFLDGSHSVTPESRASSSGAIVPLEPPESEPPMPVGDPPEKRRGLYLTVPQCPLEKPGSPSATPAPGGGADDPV
Method in brief: (§3)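 HEK tsA-201 cells transfected by calcium phosphate with channel DNA plus GFP marker, moved to 30°C at 16-18 h, recorded two days later. Whole-cell patch clamp used Ba2+ (20 mM) external solution, pH 7.4, with CsCl-based internal solution. Recordings were P/4 leak-subtracted, 10 kHz sampling. Compound at 10 µM, DMSO ≤0.1% final, reported as % current inhibition. Cav2.2 n=3.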

[3] = molecular target: Cav1.2 (voltage-dependent L-type calcium channel subunit alpha-1C) (Rattus norvegicus, UniProt P22002); assay: as §1; assay type: cell-based; method in brief: as §2
Chain of Cav1.2 (voltage-dependent L-type calcium channel subunit alpha-1C) (P22002 whole entry, the tested form may be a part): as the sequence (P22002 whole entry, the tested form may be a part) above

[4] = molecular target: T1, Voltage-dependent T-type calcium channel subunit alpha-1H; assay: Inhibition of GFP-fused Cav3.2-alpha1 (unknown origin) expressed in human tsA-201 cells at holding potential of -110 mV by whole cell patch clamp method; assay type: cell-based
Method in brief: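 tsA-201 cells transiently expressing Cav3.2 α1 plus GFP were recorded by whole-cell patch clamp with 20 mM Ba2+ as charge carrier and P/4 leak subtraction. A dose-response curve was fitted to give IC50, n=3 cells per dose. Final DMSO ≤0.1%.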

[5] = molecular target: T1, Voltage-dependent T-type calcium channel subunit alpha-1H; assay: Inhibition of GFP-fused Cav3.2-alpha1 (unknown origin) expressed in human tsA-201 cells assessed as half activation potential at 1 uM at holding potential of -110 mV by whole cell patch clamp method (reference value: -30.84 +/- 0.46 mV); assay type: cell-based
[6] = molecular target: T1, Voltage-dependent T-type calcium channel subunit alpha-1H; assay: Inhibition of GFP-fused Cav3.2-alpha1 (unknown origin) expressed in human tsA-201 cells assessed as half inactivation potential for steady state inactivation curve at 1 uM at holding potential of -110 mV by whole cell patch clamp method (reference value: -46.27 +/- 0.57 mV); assay type: cell-based
[7] = molecular target: T1, Voltage-dependent T-type calcium channel subunit alpha-1H; assay: Inhibition of GFP-fused Cav3.2-alpha1 (unknown origin) expressed in human tsA-201 cells assessed as time required to reach steady state inhibition at 1 uM at holding potential of -110 mV by whole cell patch clamp method; assay type: cell-based
[8] = molecular target: Voltage-dependent N-type calcium channel subunit alpha-1B (Homo sapiens) (UniProt Q00975); assay: Inhibition of GFP-fused Cav2.2 (unknown origin) expressed in human tsA-201 cells assessed as at 10 uM by whole cell patch clamp method relative to control; assay type: cell-based; method in brief: as §3
Mus musculus [9] = assay: Analgesic activity in formalin-induced nociception C57BL/6J mouse model assessed as reduction in time spent licking and biting formalin injected paw per 10 uL administered intrathecally 20 mins prior to formalin injection measured up to 30 mins post formalin injection; assay type: functional
Method in brief: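 Adult male C57BL/6J mice (7-9 weeks). Intrathecal pretreatment at 0.3, 1 and 3 µg in 10 µl, or vehicle (1% DMSO in PBS, 10 µl). After 20 min, 20 µl of 1.25% formalin injected intraplantar into right hind paw.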

Mus musculus [10] = assay: Analgesic activity in CFA-induced mechanical hyperalgesia C57BL/6J mouse model assessed as mechanical paw withdrawal threshold at 1 ug/10 uL administered intrathecally 2 days after CFA injection measured at 20 to 150 mins post dose; assay type: functional
Method in brief: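 C57BL/6J male mice, 7-9 weeks; 30 µl CFA injected into right hind paw; 2 days later single intrathecal dose with vehicle 1% DMSO in PBS. Paw withdrawal threshold measured blinded by digital plantar aesthesiometer at 0, 20, 45, 90 and 150 min after dosing, after ≥1 h habituation. Each paw stimulated three times. n=6 per group; mean ± S.E.M, two-way ANOVA with Bonferroni test.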

[11] = molecular target: T1, Voltage-dependent T-type calcium channel subunit alpha-1H; assay: Inhibition of GFP-fused Cav3.2-alpha1 (unknown origin) expressed in human tsA-201 cells assessed as half activation potential at 3 uM at holding potential of -110 mV by whole cell patch clamp method (reference value: -32.07 +/- 0.8 mV); assay type: cell-based
[12] = molecular target: T1, Voltage-dependent T-type calcium channel subunit alpha-1H; assay: Inhibition of GFP-fused Cav3.2-alpha1 (unknown origin) expressed in human tsA-201 cells assessed as half inactivation potential for steady state inactivation curve at 3 uM at holding potential of -110 mV by whole cell patch clamp method (reference value: -47.6 +/- 0.87 mV); assay type: cell-based
[13] = molecular target: T1, Voltage-dependent T-type calcium channel subunit alpha-1H; assay: Inhibition of GFP-fused Cav3.2-alpha1 (unknown origin) expressed in human tsA-201 cells assessed as time required to reach steady state inhibition at 3 uM at holding potential of -110 mV by whole cell patch clamp method; assay type: cell-based
Mus musculus [14] = assay: Analgesic activity in CFA-induced mechanical hyperalgesia C57BL/6J mouse model assessed as mechanical paw withdrawal threshold at 3 ug/10 uL administered intrathecally 2 days after CFA injection measured at 90 to 150 mins post dose; assay type: functional
Method in brief: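 Adult male C57BL/6J mice (7-9 weeks). Right hind paw given 30 µl CFA intraplantar; 2 days later dosed intrathecally at 3 µg/10 µl, vehicle 1% DMSO in PBS. Thresholds read blinded with digital plantar aesthesiometer at 0, 20, 45, 90 and 150 min, each paw tested three times. n=6 mice per group, mean ± S.E.M, two-way ANOVA with Bonferroni post-hoc.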

Compound | inhibition [2] | inhibition (INH) [1] | inhibition at 10 µM [3] [%] | further results
CCOC(=O)C1=C(C)NC(=O)N(CCC(=O)N/N=C/c2ccc(F)cc2)C1c1cccc([N+](=O)[O-])c1 (centres undefined) | 70 to 95% | – | 60 to 85 | –
CCOC(=O)C1=C(C)NC(=O)N(CCC(=O)N/N=C\C=C\c2ccccc2)C1c1cccc([N+](=O)[O-])c1 (centres undefined) | 70 to 95% | – | 60 to 85 | –
CCOC(=O)C1=C(C)NC(=O)N(CCC(=O)NNS(=O)(=O)c2ccccc2)C1c1cccc([N+](=O)[O-])c1 (centres undefined) | 50% | – | 50 | –
CCOC(=O)C1=C(C)NC(=O)N(CCC(=O)N/N=c2\scc(-c3ccc(F)cc3)n2-c2ccccc2)C1c1cccc([N+](=O)[O-])c1 (centres undefined) | inactive | Not Active | – | –
CCOC(=O)C1=C(C)NC(=O)N(CCC(=O)NNC(=S)NC(c2ccccc2)c2ccccc2)C1c1cccc([N+](=O)[O-])c1 (centres undefined) | 70 to 95% | Not Active | – | IC50 [4]: 340 nM; V1/2 [5]: -30.6 mV; Activity [6]: -51.2 mV; TIME [7]: 0.133 to 0.167 h; inhibition [8]: 7.64%; MED (Mus musculus [9]): 1 µg; Activity (Mus musculus [10]): Active
CCOC(=O)C1=C(C)NC(=O)N(CCC(=O)N/N=C2/C(=O)Nc3ccccc32)C1c1cccc([N+](=O)[O-])c1 (centres undefined) | 50% | – | 50 | –
CCOC(=O)C/C(C)=N\NC(=O)CCN1C(=O)NC(C)=C(C(=O)OCC)C1c1cccc([N+](=O)[O-])c1 (centres undefined) | inactive | Not Active | – | –
CCOC(=O)C1=C(C)NC(=O)N(CCC(=O)N/N=C2/SCC(=O)N2c2ccc(C)cc2)C1c1cccc([N+](=O)[O-])c1 (centres undefined) | 70 to 95% | – | – | –
CCOC(=O)C1=C(C)NC(=O)N(CCC(=O)N/N=C2/SCC(=O)N2c2ccccc2)C1c1cccc([N+](=O)[O-])c1 (centres undefined) | inactive | Not Active | – | –
CCOC(=O)C1=C(C)NC(=O)N(CCC(=O)N/N=C/c2ccccc2)C1c1cccc([N+](=O)[O-])c1 (centres undefined) | 70 to 95% | – | 60 to 85 | IC50 [4]: 3390 nM; V1/2 [11]: -29.3 mV; Activity [12]: -48.8 mV; TIME [13]: 0.133 to 0.167 h; inhibition [8]: 31.9%; Activity (Mus musculus [9]): Dose-dependent effect; MED (Mus musculus [9]): 3 µg; Activity (Mus musculus [14]): Active

More lines, main results first:

inhibition [2] | Compound | inhibition (INH) [1] | inhibition at 10 µM [3] [%] | further results
70 to 95% | CCOC(=O)C1=C(C)NC(=O)N(CCc2nnc(Nc3ccccc3)s2)C1c1cccc([N+](=O)[O-])c1 (centres undefined) | Not Active | – | –
70 to 95% | CCOC(=O)C1=C(C)NC(=O)N(CCC(=O)N/N=C(/C)CC(c2ccccc2)c2ccccc2)C1c1cccc([N+](=O)[O-])c1 (centres undefined) | – | 60 to 85 | –
70 to 95% | CCOC(=O)C1=C(C)NC(=O)N(CCC(=O)N/N=C/C(c2ccccc2)c2ccccc2)C1c1cccc([N+](=O)[O-])c1 (centres undefined) | – | 60 to 85 | –
inactive | CCOC(=O)C1=C(C)NC(=O)N(CCC(=O)N/N=C(/C)C(c2ccccc2)c2ccccc2)C1c1cccc([N+](=O)[O-])c1 (centres undefined) | Not Active | – | –
inactive | CCOC(=O)C1=C(C)NC(=O)N(CC/C(=N/N(C(C)=O)C(C)=O)OC(C)=O)C1c1cccc([N+](=O)[O-])c1 (centres undefined) | Not Active | – | –
70 to 95% | CCOC(=O)C1=C(C)NC(=O)N(CCc2nnc(Nc3ccccc3)o2)C1c1cccc([N+](=O)[O-])c1 (centres undefined) | Not Active | – | –
inactive | CCOC(=O)C1=C(C)NC(=O)N(CCC(=O)NNC(=S)Nc2ccccc2)C1c1cccc([N+](=O)[O-])c1 (centres undefined) | Not Active | – | –
70 to 95% | CCOC(=O)C1=C(C)NC(=O)N(CCC(=O)N/N=C(/C)c2ccccc2)C1c1cccc([N+](=O)[O-])c1 (centres undefined) | – | 60 to 85 | –
70 to 95% | CCOC(=O)C1=C(C)NC(=O)N(CCC(=O)N/N=C(/C)c2ccc(F)cc2)C1c1cccc([N+](=O)[O-])c1 (centres undefined) | – | 60 to 85 | –
inactive | CCOC(=O)C1=C(C)NC(=O)N(CCC(=O)n2nc(C)cc2C)C1c1cccc([N+](=O)[O-])c1 (centres undefined) | Not Active | – | –
